# Tests used:
# Type in all cases: functional
# Mus musculus [1] = assay: Percent increase in median life span of BDF1 mice with B-16 melanoma at dose 6.00 mg/kg administered intraperitoneally; conditions: BDF1, B16, ip, route intraperitoneal
# Procedure, shortened: (§1)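 BDF1 mice were implanted ip with a homogenate from 0.05 g of B-16 melanoma. Ip dosing ran on days 1-9, starting 24 h after implant, in dose-response studies following NCI protocols. The read-out was percent increase in life span (ILS). T/C ≥125% was taken as significant.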
# Mus musculus [2] = species: Mus musculus; assay: Anticancer activity measured as the number of survivors of the total treated mice with P-388 leukemia at 30 days.
# Procedure, shortened: (§2)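 BDF1 or CDF1 mice given 10^6 ascitic P-388 leukemia cells ip, then treated ip on days 1, 5 and 9. Cures are survivors over total treated at 30 days.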
# Mus musculus [3] = species: Mus musculus; assay: Number of survivors of the total treated mice with B-16 melanoma, at 60 days.
# Procedure, shortened: (§3)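 BDF1 mice were implanted ip with a homogenate from 0.05 g of B-16 melanoma and dosed ip on days 1-9. Cures are survivors over total at 60 days.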
# Mus musculus [4] = assay: Percent increase in median life span of BDF1 mice with P-388 leukemia at dose 25 mg/kg administered intraperitoneally; conditions: BDF1, P388, ip, route intraperitoneal
# Mus musculus [5] = assay: Percent increase in median life span of BDF1 mice with B-16 melanoma at dose 3 mg/kg administered intraperitoneally; conditions: BDF1, B16, ip, route intraperitoneal; procedure, shortened: as §1
# Mus musculus [6] = species: Mus musculus; assay: Cures is the number of survivors of the total treated mice (6) with P-388 leukemia, at 30 days.; procedure, shortened: as §2
# Mus musculus [7] = assay: Percent increase in median life span of BDF1 mice with P-388 leukemia at dose 6.25 mg/kg administered intraperitoneally; conditions: BDF1, P388, ip, route intraperitoneal
# Mus musculus [8] = assay: Percent increase in median life span of BDF1 mice with B-16 melanoma at dose 1.5 mg/kg administered intraperitoneally; conditions: BDF1, B16, ip, route intraperitoneal; procedure, shortened: as §1
# Mus musculus [9] = species: Mus musculus; assay: Cures is the number of survivors of the total treated mice (10) with B-16 melanoma, at 60 days.; procedure, shortened: as §3
# Mus musculus [10] = assay: Percent tumor inhibition at non-lethal dose was determined in BDF1 mice with madison lung 109 leukemia; 1, 5, 9 days of sc treatment relative to tumor inoculation
# Mus musculus [11] = assay: Percent increase in median life span of BDF1 mice with Colon 26 at dose 3.1 mg/kg administered intraperitoneally; 1, 5, 9 days of ip treatment relative to tumor inoculation; conditions: BDF1, Colon 26, ip, 216 h, route intraperitoneal
# Mus musculus [12] = species: Mus musculus; assay: Cures is the number of survivors of the total treated mice (6) with advanced L-1210 leukemia, at 30 days.
# Procedure, shortened: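 Advanced L-1210 leukemia, with ip treatment on days 5, 9 and 13 relative to tumor inoculation.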
# Mus musculus [13] = assay: Percent increase in median life span of BDF1 mice with madison lung 109 leukemia administered intraperitoneally
# Mus musculus [14] = assay: Percent increase in median life span of BDF1 mice with advanced L-1210 leukemia at dose 6.2 mg/kg administered intraperitoneally; treatment day +2 iv; conditions: L1210
# Mus musculus [15] = assay: Percent increase in median life span of BDF1 mice with B-16 melanoma at dose 3 mg/kg administered intraperitoneally; 1-9 days of ip treatment relative to tumor inoculation; conditions: BDF1, B16, ip, route intraperitoneal; procedure, shortened: as §1
# Mus musculus [16] = assay: Percent increase in median life span of BDF1 mice with P-388 leukemia at dose 6.25 mg/kg administered intraperitoneally; 1, 5, 9 days of ip treatment relative to tumor inoculation; conditions: BDF1, P388, ip, 216 h, route intraperitoneal
# Procedure, shortened: (§4)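 BDF1 or CDF1 mice given 10^6 ascitic leukemia cells ip, then dosed ip on days 1, 5 and 9. Read-out is percent increase in life span versus untreated controls. Cures were scored as survivors/total at 30 days; when cures reached 50% or more, the run was extended until a specific ILS could be calculated. T/C ≥125% counted as significant.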
# Mus musculus [17] = assay: Percent increase in median life span of BDF1 mice with advanced P-388 leukemia at dose 12.5 mg/kg administered intraperitoneally; 4, 8, 12 days of ip treatment relative to tumor inoculation; conditions: P388, ip, 288 h, route intraperitoneal
# Mus musculus [18] = species: Mus musculus; assay: Cures is the number of survivors of the total treated mice (8) with Colon 26, at 60 days.
# Mus musculus [19] = assay: Percent increase in median life span of BDF1 mice with B-16 melanoma at dose 3 mg/kg administered intraperitoneally; range 116-129%, 1-9 days of ip treatment relative to tumor inoculation; conditions: BDF1, B16, ip, route intraperitoneal; procedure, shortened: as §1
# Mus musculus [20] = species: Mus musculus; assay: Cures is the number of survivors of the total treated mice (10) with Colon 26, at 60 days.
# Mus musculus [21] = assay: Percent increase in median life span of BDF1 mice with advanced B-16 melanoma at dose 6.2 mg/kg administered intraperitoneally; 5, 9, 13 days of ip treatment relative to tumor inoculation; conditions: B16, ip, 312 h, route intraperitoneal
# Mus musculus [22] = assay: Percent increase in median life span of BDF1 mice with L-1210 leukemia at dose 6.2 mg/kg administered intraperitoneally; 1, 5, 9 days of ip treatment relative to tumor inoculation; conditions: BDF1, L1210, ip, 216 h, route intraperitoneal; procedure, shortened: as §4
# Mus musculus [23] = species: Mus musculus; assay: Cures is the number of survivors of the total treated mice (18) with P-388 leukemia, at 30 days.; procedure, shortened: as §2
# Mus musculus [24] = species: Mus musculus; assay: Cures is the number of survivors of the total treated mice (10) with advanced B-16 melanoma, at 30 days.
# Mus musculus [25] = species: Mus musculus; assay: Cures is the number of survivors of the total treated mice (6) with L-1210 leukemia, at 30 days.
# Mus musculus [26] = species: Mus musculus; assay: Cures is the number of survivors of the total treated mice (20) with B-16 melanoma, at 60 days.; procedure, shortened: as §3
# Mus musculus [27] = assay: Percent increase in median life span of BDF1 mice with Colon 26 at dose 6.2 mg/kg administered intraperitoneally; 1, 5, 9 days of ip treatment relative to tumor inoculation; conditions: BDF1, Colon 26, ip, 216 h, route intraperitoneal
# Mus musculus [28] = species: Mus musculus; assay: Cures is the number of survivors of the total treated mice (42) with P-388 leukemia, at 30 days.; procedure, shortened: as §2
# Mus musculus [29] = species: Mus musculus; assay: Cures is the number of survivors of the total treated mice (20) with Colon 26, at 60 days.
# Mus musculus [30] = assay: Cures is the number of survivors of the total treated mice (6) with advanced L-1210 leukemia; treatment day +2 iv
# Procedure, shortened: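 Advanced L-1210 leukemia, treated iv once on day +2 relative to tumor inoculation.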
# Mus musculus [31] = assay: Percent increase in median life span of BDF1 mice with L-1210 leukemia at dose 12.5 mg/kg administered intraperitoneally; 1, 5, 9 days of ip treatment relative to tumor inoculation; conditions: BDF1, L1210, ip, 216 h, route intraperitoneal; procedure, shortened: as §4
# Mus musculus [32] = species: Mus musculus; assay: Cures is the number of survivors of the total treated mice (10) with P-388 leukemia, at 30 days.; procedure, shortened: as §2
# Mus musculus [33] = assay: Percent increase in median life span of BDF1 mice with P-388 leukemia at dose 12.5 mg/kg administered intraperitoneally; 1, 5, 9 days of ip treatment relative to tumor inoculation; conditions: BDF1, P388, ip, 216 h, route intraperitoneal; procedure, shortened: as §4
# Mus musculus [34] = species: Mus musculus; assay: Cures is the number of survivors of the total treated mice (17) with L-1210 leukemia, at 30 days.
# Mus musculus [35] = assay: Percent increase in median life span of BDF1 mice with Colon 26 at dose 6.2 mg/kg administered intraperitoneally; Range is 114-150%; 1, 5, 9 days of ip treatment relative to tumor inoculation; conditions: BDF1, Colon 26, ip, 216 h, route intraperitoneal
# Mus musculus [36] = assay: Percent increase in median life span of BDF1 mice with advanced B-16 melanoma at dose 12.5 mg/kg administered intraperitoneally; 5, 9, 13 days of ip treatment relative to tumor inoculation; conditions: BDF1, B16, ip, 312 h, route intraperitoneal
# Mus musculus [37] = species: Mus musculus; assay: Percent increase in median life span of BDF1 mice with advanced L-1210 leukemia
# Mus musculus [38] = assay: Percent increase in median life span of BDF1 mice with B-16 melanoma at dose 6 mg/kg administered intraperitoneally; range 98-122%; 1-9 days of ip treatment relative to tumor inoculation; conditions: BDF1, B16, ip, route intraperitoneal; procedure, shortened: as §1
structure (smiles),measurement,setting,value
CN(C)CCCCC/N=C(\S)N/N=C/c1c2ccccc2c(/C=N/N/C(S)=N/CCCCCN(C)C)c2ccccc12.Cl.Cl,ILS at 6 mg/kg,Mus musculus [1],97%
same,Cures,Mus musculus [2],0
same,Cures,Mus musculus [3],0
same,ILS at 25 mg/kg,Mus musculus [4],48%
CN(/N=C/c1c2ccccc2c(/C=N/N(C)C2=NCCN2)c2ccccc12)C1=NCCN1,Cures,Mus musculus [3],0
same,ILS at 3 mg/kg,Mus musculus [5],95%
same,Cures,Mus musculus [6],1
same,ILS at 6.25 mg/kg,Mus musculus [7],124%
C/N=C(\NC)N/N=C/c1c2ccccc2c(/C=N/N/C(=N/C)NC)c2ccccc12,Cures,Mus musculus [3],0
same,ILS at 3 mg/kg,Mus musculus [5],111%
same,Cures,Mus musculus [6],1
same,ILS at 6.25 mg/kg,Mus musculus [7],118%
Cl.Cl.Clc1cccc2c(/C=N/NC3=NCCN3)c3ccccc3c(/C=N/NC3=NCCN3)c12,ILS at 1.5 mg/kg,Mus musculus [8],153%
same,Cures,Mus musculus [6],3
same,ILS at 6.25 mg/kg,Mus musculus [7],186%
same,Cures,Mus musculus [9],3
Cl.Cl.Clc1ccc2c(/C=N/NC3=NCCCN3)c3ccccc3c(/C=N/NC3=NCCCN3)c2c1,Inhibition,Mus musculus [10],16%
same,ILS at 3.1 mg/kg,Mus musculus [11],175%
same,Cures,Mus musculus [12],0
same,ILS,Mus musculus [13],<25%
same,ILS at 6.2 mg/kg,Mus musculus [14],28%
same,Cures,Mus musculus [9],6
same,ILS at 3 mg/kg,Mus musculus [15],194%
same,ILS at 6.25 mg/kg,Mus musculus [16],127%
same,ILS at 12.5 mg/kg,Mus musculus [17],80%
same,Cures,Mus musculus [18],1
CN(C)C(=N)N/N=C/c1c2ccccc2c(/C=N/N=C(\N)N(C)C)c2ccccc12,ILS at 3 mg/kg,Mus musculus [19],125%
same,Cures,Mus musculus [20],1
same,ILS at 6.2 mg/kg,Mus musculus [21],41%
same,ILS at 6.2 mg/kg,Mus musculus [22],100%
same,Cures,Mus musculus [23],3
same,Cures,Mus musculus [24],2
same,Cures,Mus musculus [25],0
same,Cures,Mus musculus [26],2
same,ILS at 6.25 mg/kg,Mus musculus [16],103%
same,ILS at 6.2 mg/kg,Mus musculus [27],167%
C(=N\NC1=NCCN1)/c1c2ccccc2c(/C=N/NC2=NCCN2)c2ccccc12 [BISANTRENE],Inhibition,Mus musculus [10],20%
same,Cures,Mus musculus [28],17
same,Cures,Mus musculus [29],6
same,Cures,Mus musculus [30],0
same,ILS at 12.5 mg/kg,Mus musculus [31],62%
same,Cures,Mus musculus [32],2
same,ILS at 12.5 mg/kg,Mus musculus [33],137%
same,Cures,Mus musculus [24],2
same,Cures,Mus musculus [34],0
same,Cures,Mus musculus [6],0
same,ILS at 6.2 mg/kg,Mus musculus [35],114%
same,ILS,Mus musculus [13],<25%
same,ILS at 12.5 mg/kg,Mus musculus [36],54%
same,ILS,Mus musculus [37],48%
same,Cures,Mus musculus [26],2
same,ILS at 6 mg/kg,Mus musculus [38],122%
same,ILS at 12.5 mg/kg,Mus musculus [17],76%

# Source: ChEMBL document CHEMBL1122207, “Antitumor agents. 2. Bisguanylhydrazones of anthracene-9,10-dicarboxaldehydes” (1982)
